Calls of active or inactive are those of the source. No cut-off for these calls is given here.
What was measured:
[1] = Clearance in Wistar rat at 3 mg/kg, iv by LC/MS/MS analysis; assay type: ADME, organism-based; conditions: in vivo
[2] = target: T1, Signal peptide peptidase-like 2A (Mus musculus) (UniProt Q9JJF9); conditions: 2 uM
T1 sequence (whole entry): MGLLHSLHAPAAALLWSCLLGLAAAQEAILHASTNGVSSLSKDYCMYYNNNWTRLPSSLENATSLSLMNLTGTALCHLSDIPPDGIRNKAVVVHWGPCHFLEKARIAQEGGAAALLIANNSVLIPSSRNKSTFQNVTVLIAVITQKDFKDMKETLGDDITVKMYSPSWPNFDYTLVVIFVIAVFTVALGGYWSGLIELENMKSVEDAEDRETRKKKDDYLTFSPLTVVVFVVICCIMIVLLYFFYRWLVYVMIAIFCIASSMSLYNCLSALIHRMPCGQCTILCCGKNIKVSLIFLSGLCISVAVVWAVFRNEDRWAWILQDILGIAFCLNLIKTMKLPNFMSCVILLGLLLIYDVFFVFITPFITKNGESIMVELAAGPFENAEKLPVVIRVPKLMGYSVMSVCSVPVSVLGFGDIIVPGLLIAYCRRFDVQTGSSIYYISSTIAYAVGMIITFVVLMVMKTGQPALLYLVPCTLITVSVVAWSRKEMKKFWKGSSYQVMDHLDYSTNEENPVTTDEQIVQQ

[3] = tested on: Mus musculus; test: In vivo inhibition of SPPL2a in mouse assessed as accumulation of CD74/p8 in splenocyte lysate at 1 to 3 mg/kg administered via oral gavage as single dose measured 16 hrs post dose by Western blot method; assay type: functional, organism-based
Summary of the method: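 Mice gavaged in 0.5% MC:0.5% Tween or PEG:D5W 3:1. Spleens dissociated, red cells lysed with ACK, 1 × 10^6 cells lysed with protease inhibitors; 18 μg lysate on 10% gel, blotted, CD74 full length and p8 detected with rat anti-mouse CD74 In-1 and Alexa488 anti-rat IgG, LiCor scan; p8/full-length ratio expressed as percent of reference compound ratio.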

[4] = tested on: Mus musculus; test: Dose normalized drug uptake in Balb/c mouse at 5 mg/kg, iv by LC/MS/MS analysis; assay type: ADME, organism-based; conditions: in vivo
[5] = Clearance in Sprague-Dawley rat at 1 mg/kg, iv by LC/MS/MS analysis; assay type: ADME, organism-based; conditions: in vivo
Summary of the method: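 Female Sprague−Dawley rats with femoral artery and vein catheters implanted 96−120 h beforehand; cassette dosing iv 1 mg/kg per compound in NMP/PEG200 (30:70); arterial blood into EDTA tubes at several times, frozen; LC-MS/MS vs standard curve with QCs within 70−130%; noncompartmental analysis.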

| clearance [1] | inhibition [2] | Druguptake/dose [4] | clearance [5] | Compound | inhibition [3] |
| --- | --- | --- | --- | --- | --- |
| 6 mL/min/kg | 50% | 264 nM |  | Cc1ncc(F)cc1NC(=O)C[C@H](C(=O)N[C@@H]1C(=O)N2CC3(CC3)CN2C(=O)c2ccccc21)C1CC1 | inactive |
|  |  |  | 45 mL/min/kg | Cc1ccccc1NC(=O)C[C@@H](C)C(=O)N[C@@H]1C(=O)N2CCCN2Cc2ccccc21 |  |
